# Experiments:
# [1] = AUC in Hartley guinea pig at 1 mg/kg, iv; format: ADME, organism-based, Cavia porcellus; design: dose 1 mg/kg, route intravenous; details: plasma
# Summary of the method: (§1)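 Male Hartley guinea pigs (325–350 g) or male Sprague-Dawley rats (250–300 g) received a 1:1 deuterio/proto mixture. Oral dose was ~5 mg/kg total (2.5 mg/kg per isotopomer) in water; IV bolus via the jugular vein was ~2 mg/kg total (1 mg/kg per isotopomer) in saline. Carotid blood was drawn between 10 min and 6 h, and plasma was assayed by LC-MS/MS. AUC and t1/2 cover only the first to last measured time points.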
# [2] = Half life in Hartley guinea pig at 1 mg/kg, iv; format: ADME, organism-based, Cavia porcellus; design: dose 1 mg/kg, route intravenous; details: in vivo; summary of the method: as §1
# [3] = AUC in Sprague-Dawley rat at 1 mg/kg, iv; format: ADME, organism-based; design: dose 1 mg/kg, route intravenous; details: plasma; summary of the method: as §1
# [4] = Half life in Sprague-Dawley rat at 1 mg/kg, iv; format: ADME, organism-based; design: dose 1 mg/kg, route intravenous; details: in vivo; summary of the method: as §1
# [5] = AUC in Hartley guinea pig at 2.5 mg/kg, po; format: ADME, organism-based, Cavia porcellus; design: dose 2.5 mg/kg, route oral; details: plasma; summary of the method: as §1
# [6] = Cmax in Hartley guinea pig at 2.5 mg/kg, po; format: ADME, organism-based, Cavia porcellus; design: dose 2.5 mg/kg, route oral; details: in vivo; summary of the method: as §1
# [7] = Half life in Hartley guinea pig at 2.5 mg/kg, po; format: ADME, organism-based, Cavia porcellus; design: dose 2.5 mg/kg, route oral; details: in vivo; summary of the method: as §1
# [8] = AUC in Sprague-Dawley rat at 2.5 mg/kg, po; format: ADME, organism-based; design: dose 2.5 mg/kg, route oral; details: plasma; summary of the method: as §1
# [9] = Cmax in Sprague-Dawley rat at 2.5 mg/kg, po; format: ADME, organism-based; design: dose 2.5 mg/kg, route oral; details: in vivo; summary of the method: as §1
# [10] = Half life in Sprague-Dawley rat at 2.5 mg/kg, po; format: ADME, organism-based; design: dose 2.5 mg/kg, route oral; details: in vivo; summary of the method: as §1
# aldehyde oxidase = assay: Activity of guinea pig cytosolic aldehyde oxidase; details: cytosol (aldehyde oxidase)
# [11] = AUC in Hartley guinea pig at 5 mg/kg, iv; format: ADME, organism-based, Cavia porcellus; design: dose 5 mg/kg, route intravenous; details: plasma
# Summary of the method: (§2)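 A 1:1 deuterio/proto mixture, ~10 mg/kg total (5 mg/kg per isotopic form), was given orally in water or as an IV bolus via the jugular vein in saline. Animals were male Hartley guinea pigs (325–350 g) or male Sprague-Dawley rats (250–300 g). Carotid blood was sampled from 10 min to 6 h, and plasma was analysed by LC-MS/MS MRM. AUC and t1/2 were calculated between the first and last measured points.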
# [12] = AUC in Sprague-Dawley rat at 5 mg/kg, iv; format: ADME, organism-based; design: dose 5 mg/kg, route intravenous; details: plasma; summary of the method: as §2
# [13] = AUC in Hartley guinea pig at 5 mg/kg, po; format: ADME, organism-based, Cavia porcellus; design: dose 5 mg/kg, route oral; details: plasma; summary of the method: as §2
# [14] = Cmax in Hartley guinea pig at 5 mg/kg, po; format: ADME, organism-based, Cavia porcellus; design: dose 5 mg/kg, route oral; details: in vivo; summary of the method: as §2
# [15] = AUC in Sprague-Dawley rat at 5 mg/kg, po; format: ADME, organism-based; design: dose 5 mg/kg, route oral; details: plasma; summary of the method: as §2
# [16] = Cmax in Sprague-Dawley rat at 5 mg/kg, po; format: ADME, organism-based; design: dose 5 mg/kg, route oral; details: in vivo; summary of the method: as §2
Compound,AUC [1] [ng·h/mL],half-life [2] [min],AUC [3] [ng·h/mL],half-life [4] [min],AUC [5] [ng·h/mL],Cmax [6] [ng/mL],half-life [7] [min],AUC [8] [ng·h/mL],Cmax [9] [ng/mL],half-life [10] [min],AUC [11] [ng·h/mL],AUC [12] [ng·h/mL],AUC [13] [ng·h/mL],Cmax [14] [ng/mL],AUC [15] [ng·h/mL],Cmax [16] [ng/mL],Km (aldehyde oxidase) [µM]
c1ccc2ncccc2c1 [QUINOLINE],–,–,–,–,–,–,–,–,–,–,–,–,–,–,–,–,212
[2H]c1ccc2ccccc2n1,–,–,–,–,–,–,–,–,–,–,–,–,–,–,–,–,193
[2H]c1ccc2c(-n3ncc(C(=O)NC(=N)N)c3C3CC3)cccc2n1,40.7,30,77.4,30,25.7,23.3,30,12.7,18.4,18,–,–,–,–,–,–,–

# Second part, led by results:
AUC [1] [ng·h/mL],half-life [2] [min],AUC [3] [ng·h/mL],half-life [4] [min],AUC [5] [ng·h/mL],Cmax [6] [ng/mL],half-life [7] [min],AUC [8] [ng·h/mL],Cmax [9] [ng/mL],half-life [10] [min],AUC [11] [ng·h/mL],AUC [12] [ng·h/mL],AUC [13] [ng·h/mL],Cmax [14] [ng/mL],AUC [15] [ng·h/mL],Cmax [16] [ng/mL],Compound,Km (aldehyde oxidase) [µM]
23.2,30,74.4,24,22.2,26.5,30,19.7,24.7,18,–,–,–,–,–,–,N=C(N)NC(=O)c1cnn(-c2cccc3ncccc23)c1C1CC1 [ZONIPORIDE],–
–,–,–,–,–,–,–,–,–,–,35.6,509,4.25,9.8,1630,1150,CCNC(=O)OC1CCN(c2nncc3cc(OC)c(OC)cc23)CC1 [CARBAZERAN],–
–,–,–,–,–,–,–,–,–,–,206,1270,96,161,3720,1770,[2H]c1nnc(N2CCC(OC(=O)NCC)CC2)c2cc(OC)c(OC)cc12,–

# — ChEMBL document CHEMBL3525996, “Deuterium isotope effects on drug pharmacokinetics. I. System-dependent effects of specific deuteration with aldehyde oxidase cleared drugs” (Drug Metab Dispos, 2012)
